TMEM16A inh – mouse TMEM16A channel inhibition, primary screen | 1.2% of 310,000 active | AID 588511 | normalized B-score (activity score, 25-100; higher = stronger inhibition) at 10 µM | HEK293 TMEM16A/YFP iodide influx fluorescence, ionomycin;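 active = ratio plate-corrected score three or more library SD toward inhibition, starting fluorescence score within five deviations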;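 also: score derived from kinetic fluorescence span divided by baseline fluorescence per well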
Target sequence (Q8BHY3 whole entry, looked up): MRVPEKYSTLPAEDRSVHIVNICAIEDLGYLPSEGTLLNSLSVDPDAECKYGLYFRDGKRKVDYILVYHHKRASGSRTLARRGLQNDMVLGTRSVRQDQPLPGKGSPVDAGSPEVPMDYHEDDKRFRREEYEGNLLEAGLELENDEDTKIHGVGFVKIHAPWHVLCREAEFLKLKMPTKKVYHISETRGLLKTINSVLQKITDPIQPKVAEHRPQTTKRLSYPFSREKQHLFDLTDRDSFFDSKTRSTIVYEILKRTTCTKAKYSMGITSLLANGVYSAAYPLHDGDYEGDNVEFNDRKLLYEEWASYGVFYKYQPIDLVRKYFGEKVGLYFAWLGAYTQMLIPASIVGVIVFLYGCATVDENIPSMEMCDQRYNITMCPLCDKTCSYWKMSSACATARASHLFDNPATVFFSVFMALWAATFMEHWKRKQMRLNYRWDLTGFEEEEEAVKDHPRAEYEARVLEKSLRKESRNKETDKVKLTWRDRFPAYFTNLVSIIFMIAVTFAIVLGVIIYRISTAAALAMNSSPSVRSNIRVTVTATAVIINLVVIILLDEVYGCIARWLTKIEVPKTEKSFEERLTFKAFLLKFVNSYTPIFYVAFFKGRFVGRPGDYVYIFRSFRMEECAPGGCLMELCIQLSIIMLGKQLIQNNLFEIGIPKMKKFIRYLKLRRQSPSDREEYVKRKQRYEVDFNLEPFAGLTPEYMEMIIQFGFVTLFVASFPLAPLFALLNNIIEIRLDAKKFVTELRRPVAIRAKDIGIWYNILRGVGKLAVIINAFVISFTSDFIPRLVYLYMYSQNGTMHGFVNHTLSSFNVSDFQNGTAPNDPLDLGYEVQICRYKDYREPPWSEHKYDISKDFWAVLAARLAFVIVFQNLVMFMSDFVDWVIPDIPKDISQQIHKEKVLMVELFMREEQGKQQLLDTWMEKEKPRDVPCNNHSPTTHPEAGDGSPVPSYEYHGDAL
XBP1 UPR activ – adaptive UPR (XBP1) activation; CHO-XBP1 luciferase reporter, IRE1-XBP1 UPR activation, luminescence; percent of tunicamycin response, DMSO as zero; activation, % at 20 µM; 0.33% of 330,000 active; AID 463104;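 active = versus positive control, 20 µM dose yields 30% or more activation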;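 also: 100% = tunicamycin at 10 µg/mL and 0% = DMSO only wells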
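Assay system: IRE1-XBP1 luciferase reporter CHO line. Input: 1000 cells/well. Buffer or medium: F12 with 10% serum. Doses: 20 µM, 1% DMSO. Times: overnight seeding at 37 °C, 6 h compound treatment at 37 °C. Technique: Steady-Glo luciferase glow luminescence, 10 min after reagent addition.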
TMEM16A act – mouse TMEM16A channel activation, primary screen | HEK293 TMEM16A/YFP-H148Q/I152L, iodide quench fluorescence; active compounds read low | B-score at 10 µM | 0.3% of 340,000 active | AID 623877;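 active = fluorescence-ratio B-score plate-corrected deviation score at least 3 library SD below zero, with starting fluorescence score within 5 deviations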;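 also: channel opened by trigger with iodide after compound preincubation; score built on the fluorescence ratio of max minus min over baseline; more negative score means more quench and so TMEM16A activation or potentiation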
CHOP inh – inhibitors of CHOP induction in ER stress response. CHO-K1 CHOP-promoter luciferase, tunicamycin-induced, 15-18 h. inhibition, % at 10 µM. 3.8% of 220,000 active;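 active = compounds that reduced the stress-induced luciferase reporter signal by more than about 70% of percent inhibition, limit read from the data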;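 also: 0% = tunicamycin plus vehicle and 100% = wells without tunicamycin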
UPR CHOP act – apoptotic UPR (CHOP) activation; activation, % at 10 µM; CHO-CHOP luciferase reporter, luminescence; percent of tunicamycin response over DMSO baseline; AID 449763; 0.34% of 330,000 active;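 active = at 10 µM dose, activation of 40% or more, normalized to positive control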;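 also: 100% = tunicamycin at 10 µg/mL and 0% = DMSO alone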
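System: CHO-CHOP luciferase reporter cell line; amount: 500 cells/well; buffer or medium: F12 medium containing 10% fetal bovine serum; incubation: 6 h compound exposure at 37 °C after overnight seeding; measured by: luciferase luminescence after 10 min with Steady-Glo reagent; evaluation: % reporter activation, DMSO baseline versus tunicamycin full activation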
Hep lipid drop – modulators of hepatic lipid droplet formation; inhibition, % at 6.5 µM; AML12 mouse hepatocytes, oleate lipid droplets, BODIPY imaging; AID 1656; 0.4% of 240,000 active;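 active = lipid droplet intensity inhibited by at least 50%, with more than 500 cells counted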
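Material – AML12 mouse liver cells · Also added – oleate loading, 100 µM · Compound dosing – 6.5 µM single-point dosing · Times – overnight treatment with compound plus oleate · Measured by – fluorescence imaging, 20x objective, two fields per well · Read-out – percent inhibition of filter-corrected integrated lipid droplet intensity per well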
* = called active by the depositor. The list is not random: actives were taken first. Their share in the collection is about 4.2%.

Screening Cc1ccccc1OCCCC(=O)Nc1ccc(Br)cc1 returned TMEM16A inh inactive, XBP1 UPR activ 0, TMEM16A act inactive, CHOP inh 96*, UPR CHOP act -2 and Hep lipid drop 13.
For N#Cc1nc(Cc2cccc3ccccc23)oc1N1CCOCC1 the results were TMEM16A inh inactive, XBP1 UPR activ -1, TMEM16A act inactive, CHOP inh 43 and UPR CHOP act -1.
Screening Cc1ccc(NC(=S)NNC(=S)Nc2cccc(C(F)(F)F)c2)cc1 returned TMEM16A inh inactive, XBP1 UPR activ 1, TMEM16A act inactive, CHOP inh 61, UPR CHOP act 1 and Hep lipid drop 10.
CC(C)c1ccc(C2NC(=O)CCC2[N+](=O)[O-])cc1 (centres undefined) was read as TMEM16A inh inactive, XBP1 UPR activ -2, TMEM16A act inactive, CHOP inh 18, UPR CHOP act 0 and Hep lipid drop -1.
CCn1c(=O)cc(C(=O)OC)sc1=Nc1ccc(F)c(F)c1 was read as TMEM16A inh inactive, XBP1 UPR activ 6, TMEM16A act inactive, CHOP inh 96* and UPR CHOP act 8.
Screening CC1(C)Cc2ccccc2C(/C(=N\Nc2cccc(Cl)c2)C(N)=O)=N1 returned TMEM16A inh inactive, XBP1 UPR activ -4, TMEM16A act inactive, CHOP inh 87*, UPR CHOP act 0 and Hep lipid drop 27.
O=C(NCCc1cccnc1)c1cc(COc2ccc(F)cc2Cl)on1 was read as TMEM16A inh inactive, XBP1 UPR activ 0, TMEM16A act inactive, UPR CHOP act 1 and Hep lipid drop 8.
COC(=O)CC/C(C)=N\Nc1ccc([N+](=O)[O-])cc1[N+](=O)[O-] was read as TMEM16A inh inactive, XBP1 UPR activ 1, TMEM16A act inactive, CHOP inh 75* and UPR CHOP act 5.
For CCSCC1COC(c2cccn2Cc2ccc(C)cc2)=N1 (centres undefined) the results were TMEM16A inh inactive, XBP1 UPR activ -2, TMEM16A act inactive, CHOP inh 76* and UPR CHOP act 1.
`CCCC(=O)Nc1nc(C)c(-c2csc(Nc3cc(OC)ccc3OC)n2)s1` gave TMEM16A inh inactive, XBP1 UPR activ 3, TMEM16A act inactive, CHOP inh 51 and UPR CHOP act 2.
Screening O=C(N=Nc1c(O)n(Cc2ccccc2)c2ccccc12)c1ccc(O)cc1 returned TMEM16A inh inactive, XBP1 UPR activ 7, TMEM16A act inactive, CHOP inh 36, UPR CHOP act 6 and Hep lipid drop -6.
`COc1ccc(-c2nc(-c3ccc(NC(=O)c4ccncc4)cc3)no2)cc1OC` gave TMEM16A inh inactive, XBP1 UPR activ -3, TMEM16A act inactive, CHOP inh 72*, UPR CHOP act 1 and Hep lipid drop 4.
For O=C(Nc1c(C(=O)c2ccccc2)oc2ccccc12)c1cc(-c2ccccc2O)n[nH]1 the results were TMEM16A inh inactive, XBP1 UPR activ 23, TMEM16A act inactive, CHOP inh 90*, UPR CHOP act -1 and Hep lipid drop -4.
`O=C(CNS(=O)(=O)c1c(Cl)cccc1Cl)OCC(=O)N1CCN(c2ccccc2)CC1` gave TMEM16A inh inactive, XBP1 UPR activ 1, TMEM16A act inactive, CHOP inh 34, UPR CHOP act 1 and Hep lipid drop 9.
O=C(C(c1ccccc1)c1ccccc1)N1CCN(Cc2ccc(Br)cc2)CC1 was read as TMEM16A inh inactive, XBP1 UPR activ -2, TMEM16A act inactive, CHOP inh 81*, UPR CHOP act -2 and Hep lipid drop -4.
O=S(=O)(Nc1cccc2ccccc12)c1ccccc1 was read as TMEM16A inh inactive, XBP1 UPR activ 2, TMEM16A act inactive, CHOP inh 20, UPR CHOP act 1 and Hep lipid drop -2.
Screening CCN(C(=O)C1CCCN1S(=O)(=O)c1ccc2c(c1)n(C)c(=O)c(=O)n2C)c1ccccc1 (centres undefined) returned TMEM16A inh inactive, XBP1 UPR activ -5, TMEM16A act inactive, UPR CHOP act 0 and Hep lipid drop -5.
`CC(=O)NC(CC(=O)NC(C)c1ccc(Cl)cc1Cl)c1ccccc1` (centres undefined) gave TMEM16A inh inactive, XBP1 UPR activ -2, TMEM16A act -32*, CHOP inh 22, UPR CHOP act -1 and Hep lipid drop 12.
Cc1cccn2c(=O)c3cc(S(=O)(=O)c4ccccc4)c(=N)n(CC4CCCO4)c3nc12 (centres undefined) was read as TMEM16A inh inactive, XBP1 UPR activ 3, CHOP inh 16, UPR CHOP act 1 and Hep lipid drop -2.
CC(C)(Sc1ccc(CCN(CCCCC2CCCCC2)C(=O)NC2CCCCC2)cc1)C(=O)O was read as TMEM16A inh 100*, XBP1 UPR activ -6, TMEM16A act inactive, CHOP inh -4 and UPR CHOP act 1.
Screening Cc1ccc(S(=O)(=O)c2nc(Cc3ccccc3)oc2N2CCOCC2)cc1 returned XBP1 UPR activ -1, TMEM16A act inactive and UPR CHOP act -1.
CCN=c1scc(-c2ccco2)n1/N=C/c1ccc(O)cc1 was read as TMEM16A inh inactive, XBP1 UPR activ 7, TMEM16A act inactive, CHOP inh 76*, UPR CHOP act 5 and Hep lipid drop 16.
Screening O=C(NC1CCCCC1)c1sc(=S)n2c1[nH]c(=O)c1ccccc12 returned TMEM16A inh 100*, XBP1 UPR activ 0, TMEM16A act inactive, CHOP inh 27 and UPR CHOP act 1.
Cc1ccc(C)c(NC(=S)c2ccc3ccccc3n2)c1 was read as TMEM16A inh inactive, XBP1 UPR activ 2, TMEM16A act inactive, CHOP inh -38, UPR CHOP act 4 and Hep lipid drop 56*.
Screening CC(C)(C)CC(=O)Nc1nnc(C(F)(F)F)s1 returned TMEM16A inh inactive, XBP1 UPR activ 1, TMEM16A act inactive, CHOP inh 30, UPR CHOP act -1 and Hep lipid drop 9.
`CCOC(=O)C1(CCOc2ccccc2)CCN(Cc2ccc(OC)c(COC)c2)CC1` gave TMEM16A inh inactive, XBP1 UPR activ -2, TMEM16A act inactive, UPR CHOP act 2 and Hep lipid drop 0.
For CCCCNC(=S)NC(=O)c1ccc([N+](=O)[O-])cc1 the results were TMEM16A inh inactive, XBP1 UPR activ -1, TMEM16A act inactive, CHOP inh 13 and UPR CHOP act 5.
Screening C[C@@H]1CC=C[C@H]2[C@H]1C(=O)N(Cc1ccccc1)[C@H]2c1ccoc1 returned TMEM16A inh inactive, XBP1 UPR activ 0, TMEM16A act inactive, CHOP inh -12, UPR CHOP act 2 and Hep lipid drop -2.

Screening data: PubChem, several laboratories
